In the library only some 2.8% were active in any assay of this set; here they are far more common.
NPY-Y1 PAM-ag – potentiators or agonists of human neuropeptide Y receptor Y1. NPY-Y1 expressing cells, potentiator/agonist activation. activation, % at 3.6 µM. 220,000 tested, 0.37% active; in the data active = activation above about 33%, passing the limit was not always enough;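 note: cells stimulated with NPY at EC10 then isoproterenol at EC100; 0% = low agonist plus stimulus and 100% = saturating agonist plus stimulus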
Target sequence (P25929 whole entry, looked up): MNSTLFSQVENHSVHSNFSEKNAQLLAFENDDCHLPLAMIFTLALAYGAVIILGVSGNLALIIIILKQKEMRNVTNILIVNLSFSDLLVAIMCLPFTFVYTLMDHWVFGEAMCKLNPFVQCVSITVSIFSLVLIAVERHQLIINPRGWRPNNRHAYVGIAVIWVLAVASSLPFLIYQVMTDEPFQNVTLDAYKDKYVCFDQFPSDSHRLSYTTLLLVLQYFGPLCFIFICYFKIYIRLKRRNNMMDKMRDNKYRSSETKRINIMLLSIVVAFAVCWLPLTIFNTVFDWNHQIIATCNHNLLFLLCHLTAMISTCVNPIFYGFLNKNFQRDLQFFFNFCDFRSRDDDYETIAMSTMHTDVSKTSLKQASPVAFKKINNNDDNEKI
NPY Y2 blocker – NPY-Y2 (human) receptor antagonism; NPY-Y2 expressing cells, antagonist mode; inhibition, % at 2.7 µM; 140,000 tested, 0.99% active; AID 793; in the data active = inhibition above about 17%;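 note: 0% = vehicle with agonist challenge and 100% = reference antagonist with challenge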
Target sequence (P49146 whole entry, looked up): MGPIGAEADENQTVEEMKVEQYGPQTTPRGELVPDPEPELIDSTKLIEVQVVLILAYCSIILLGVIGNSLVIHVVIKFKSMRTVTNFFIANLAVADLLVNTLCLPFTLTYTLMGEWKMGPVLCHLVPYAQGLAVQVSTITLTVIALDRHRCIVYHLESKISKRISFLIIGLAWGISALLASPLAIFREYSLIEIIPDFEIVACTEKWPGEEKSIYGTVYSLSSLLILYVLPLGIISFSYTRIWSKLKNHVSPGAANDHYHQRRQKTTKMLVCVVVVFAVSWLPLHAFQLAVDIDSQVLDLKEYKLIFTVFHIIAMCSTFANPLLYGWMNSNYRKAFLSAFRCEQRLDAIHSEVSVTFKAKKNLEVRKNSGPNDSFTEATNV
Rad51 HR inh – blocks human Rad51 in homologous recombination; Q06609; hRad51 DNA strand exchange, fluorescence dequenching; inhibition, % at 10 µM; 200,000 tested, 0.085% active; AID 1385;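 active = inhibition above 40% at the single screening dose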;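 note: 0% = DMSO control wells and 100% = blanks with heterologous ssDNA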
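Test system: preformed human Rad51 ssDNA filaments. Compound dosing: single dose, 10 µM final compound. Incubation: filaments 15 min 37 °C, then compound 30 min. Technique: FRET fluorescence dequenching, excitation 485 nm, emission 520 nm. Read-out basis: percent inhibition from fluorescence, normalised to plate control and blank means. Benchmarks: plate controls and plate blanks.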
NPY2 pot ag – potentiates or activates human NPY-Y2 receptor; P49146; cells expressing NPY-Y2, potentiator/agonist read-out; activation, % at 3.6 µM; 220,000 tested, 0.45% active; AID 1359; in the data active = activation above about 27%;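 note: cells stimulated with NPY near EC25 plus isoproterenol at EC100; 0% = vehicle plus submaximal agonist and 100% = vehicle plus saturating agonist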
Measles CPE – protection of cells from measles virus; Measles virus-infected cells, CPE protection, absorbance; protection (pct of control), % at 4 µM; 140,000 tested, 1.5% active; in the data active = protection mostly above about 24%, no sharp cut-off; inactive = mostly below about 26%
NPY-Y1 antag – NPY-Y1 (human) receptor antagonism | P25929 | HEK293-CNG Y1 cells, membrane potential fluorescence; NPY at EC95, then isoproterenol | inhibition, % at 3.6 µM | 200,000 tested, 1% active | AID 1040;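 active = inhibition above the campaign mean inhibition of all tested compounds plus 3 SD, cut at about 20% in these data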;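 note: 0% = DMSO wells given NPY plus isoproterenol and 100% = isoproterenol alone without NPY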
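Test system – HEK293 Y1/CNG channel cell line · Also added – NPY agonist 25 nM, then isoproterenol 1 µM plus Ro 20-1724 25 µM · Compound dosing – one concentration, 3.6 µM, in 0.4% DMSO · Schedule – compound incubation 1 h at room temperature, readout 45 min post-stimulation · Technique – fluorescence, membrane potential probe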
NPY-Y2 confirm – human NPY-Y2 potentiation or agonism, confirmation. cell-based NPY-Y2 potentiator/agonist assay. 450 tested, 20% active. activation, % at 3.6 µM. shares compounds with NPY2 pot ag; in the data active = activation above about 33%
NPY-Y1 potentiator – potentiates or activates NPY-Y1, counter-screen for NPY-Y2 hits. shares compounds with NPY2 pot ag. Y1 HEK293-CNG cells, membrane potential fluorescence. activation, % at 3.6 µM. 450 tested, 20% active; in the data active = activation above about 45%;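 note: cells stimulated with submaximal NPY then isoproterenol with phosphodiesterase inhibitor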
NPY-Y1 ag 2 – human NPY-Y1 agonism as NPY-Y2 potentiator counter-screen; AID 1702; HEK293 Y1-CNGC, membrane potential fluorescence; 450 tested, 37% active; shares compounds with NPY2 pot ag; activation, % at 3.6 µM;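 active = activation above the mean of DMSO-only control wells plus 3 SD, cut at about 18% in these data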;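 note: cells stimulated with 1 µM isoproterenol plus the PDE inhibitor Ro 20-1724; 0% = isoproterenol with DMSO and no NPY and 100% = 40 nM NPY; Y1 agonists lower the membrane potential dye signal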
CNGC inh – cyclic nucleotide gated channel inhibition as counter-screen; shares compounds with NPY2 pot ag; HEK293-CNG parental, isoproterenol cAMP, membrane potential fluorescence; inhibition, % at 3.6 µM; 450 tested, 32% active; AID 1703;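 active = inhibition above the control-well mean plus 3 SD of those wells, cut at about 22% in these data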;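 note: 0% = DMSO with isoproterenol and 100% = DMSO without isoproterenol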
NPY-Y2 ag 2 – activates human NPY-Y2 receptor in potentiator counter-screen | shares compounds with NPY2 pot ag | HEK293 Y2/CNGC cells, membrane potential fluorescence, agonist mode | activation, % at 3.6 µM | 450 tested, 56% active;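 active = activation above the mean of solvent-only control wells plus 3 SD, cut at about 10% in these data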;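 note: cells stimulated by isoproterenol with no NPY added so direct agonism is tested; 0% = DMSO with isoproterenol alone and 100% = NPY at EC100 plus isoproterenol; agonism lowers probe fluorescence through less cAMP and CNG channel opening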
An asterisk follows results filed as active; . = no result given.

SMILES | NPY-Y1 PAM-ag | NPY Y2 blocker | Rad51 HR inh | NPY2 pot ag | Measles CPE | NPY-Y1 antag | NPY-Y2 confirm | NPY-Y1 potentiator | NPY-Y1 ag 2 | CNGC inh | NPY-Y2 ag 2
O=C(c1ccccc1)c1c2c(cc3sc4ccccc4[n+]13)-c1cccc3cccc-2c13 | 35.1 | 3.9 | 10.6 | 40.5* | 5.8 | -7.3 | 50.6* | 59.8* | 53.6* | 55.6* | 60.2*
CCOC(=O)c1ccc(-n2c(=S)sc3c(=O)[nH]c(C)nc32)cc1 | 27.7 | 3.9 | 2.1 | 34.9* | 9.6 | -7.6 | 6.0 | 11.1 | 11.1 | -7.1 | 12.1*
CCc1ccc(N(CC(=O)Nc2nc3ccc(C)cc3s2)S(=O)(=O)c2c(C)noc2C)cc1 | 25.6 | 1.6 | -9.9 | 31.2* | 3.9 | 0.7 | 28.2 | 29.9 | 45.0* | 33.5* | 49.0*
O=c1/c(=C\c2cccnc2)sc2nc3ccccc3n12 | -2.4 | 0.4 | 2.1 | 3.5 | 1.1 | -1.3 | . | . | . | . | .
O=C1c2ccccc2-c2onc3ccc(NCCCn4ccnc4)c1c23 | 38.3 | 33.6* | -4.4 | 38.4* | 6.6 | 9.2 | -3.3 | -6.3 | -10.8 | -9.6 | 2.8
O=c1[nH]c(/C=C\c2cccnc2)c([N+](=O)[O-])c(=O)[nH]1 | 26.2 | . | . | 36.5* | . | -11.6 | 24.8 | 37.1 | 39.0* | 26.6* | 31.4*
CC(=O)c1ccc(N2CCN(C(=S)Nc3ccc(Oc4ccccc4)cc3)CC2)cc1 | 11.6 | . | -16.8 | 39.1* | . | -0.7 | 1.4 | -20.4 | -8.6 | -4.4 | 11.3*
Fc1ccc(Nc2c(-c3ccco3)nc3ccccn23)cc1 | -1.0 | 5.7 | 4.0 | 32.4* | 15.3 | 6.6 | 30.4 | 31.4 | 17.5* | 16.8 | 22.4*
COc1ccnc(Oc2ccc(F)cc2)c1C#N | -18.7 | . | -12.8 | -22.9 | . | 2.8 | . | . | . | . | .
CCOc1cc(C(=S)N2CCOCC2)ccc1OS(=O)(=O)c1ccc(NC(C)=O)cc1 | 7.8 | 10.1 | 1.5 | 32.8* | 29.3 | 5.5 | 5.3 | -15.7 | -9.9 | -2.1 | -5.7
Cc1ccc(NC(=O)CCSCCc2ccccn2)cc1 | 10.7 | . | . | -4.0 | . | 1.8 | . | . | . | . | .
O=C(COc1ccc(F)cc1)NNC(=O)c1cc2ccccc2oc1=O | 10.2 | 6.3 | 4.9 | -5.0 | 6.4 | -2.0 | . | . | . | . | .
O=C(Nc1nonc1NC(=O)c1cccs1)c1cccs1 | -13.4 | . | -0.1 | 31.4* | . | 5.8 | -6.3 | -17.9 | -18.4 | -9.1 | 3.7
CC(C)Cn1c(N)c(C(=O)COC(=O)CC23CC4CC(CC(C4)C2)C3)c(=O)n(C)c1=O | 21.3 | 1.9 | -3.5 | 38.2* | 21.6 | -3.4 | 4.3 | -10.4 | -26.0 | -1.4 | 2.3
Cc1ccc(C(=O)NC(C)c2ccc(F)cc2)cc1 (centres undefined) | -13.6 | 4.4 | -7.0 | -17.6 | 9.9 | 1.2 | . | . | . | . | .
Cc1ccc(OCCN2C(=O)CSC2=O)cc1 | -18.8 | 3.6 | -1.9 | 0.0 | 6.3 | 0.3 | . | . | . | . | .
CCN1C(=O)/C(=C2/C=Cc3ccccc3N2CC)SC1=S | 35.2 | . | -4.8 | 33.1* | . | -5.9 | 38.5* | 47.5* | 42.6* | 35.7* | 47.5*
CC1=C(C(=O)OC2CCCC2)C(c2ccc(C)o2)C2=C(CC(c3cccs3)CC2=O)N1 (centres undefined) | 5.5 | 3.4 | -2.9 | -2.3 | 21.2 | 1.5 | . | . | . | . | .
COc1ccc(S(N)(=O)=O)cc1C(=O)NCCCN1CCN(c2ccc(C)cc2)CC1 | 25.3 | 0.3 | -1.9 | -20.0 | 4.8 | -4.3 | . | . | . | . | .
Cc1cc(C)n(-c2ccc(C(=O)Nc3ccc(S(=O)(=O)NCc4ccco4)cc3)cc2)n1 | 5.5 | 1.3 | -10.1 | 37.9* | 13.1 | -1.9 | -1.9 | -40.9 | -26.2 | -6.4 | -9.3
Cc1nn2c(-c3ccccn3)ccnc2c1Cl | -11.3 | . | 3.9 | -16.4 | . | 1.6 | . | . | . | . | .
CN(C)c1ccc(/C=C(/NC(=O)c2ccccc2)C(=O)N/N=C/c2ccc([N+](=O)[O-])c(O)c2)cc1 | 33.8 | -3.3 | -5.1 | 33.0* | 0.5 | -12.0 | 33.9* | 38.4 | 34.8* | 25.8* | 27.3*
O=C(Nc1ccccc1)OC1CCCCc2cccnc21 (centres undefined) | -10.6 | . | 7.0 | 3.4 | . | . | . | . | . | . | .
O=C(Nc1ccccc1N1CCCCC1)c1ccccc1F | -11.9 | 5.5 | -3.0 | 2.2 | 5.4 | 8.6 | . | . | . | . | .
O=C(O)c1ccc(N2CC3CC(C2)c2cccc(=O)n2C3)c(NS(=O)(=O)c2cccc(C(F)(F)F)c2)c1 (centres undefined) | 19.8 | . | . | 8.0 | . | -1.0 | . | . | . | . | .
C[N+](C)(C)CCN1C(=O)CSC1=O | 26.9 | . | -32.2 | 82.5* | . | . | -3.2 | -1.4 | -1.6 | 0.8 | 1.9
O=C(CSc1n[nH]c(=O)n1C1CC1)NCc1ccccc1 | -22.6 | . | . | -4.9 | . | . | . | . | . | . | .
CN(C)C(CN=C1NS(=O)(=O)c2ccccc21)c1ccco1 (centres undefined) | 15.8 | . | 13.2 | 50.5* | . | -5.3 | -0.4 | 5.6 | -3.1 | -0.9 | -3.0
CSc1cccc(NC(=O)CN(Cc2ccc(Cl)cc2)S(C)(=O)=O)c1 | -11.1 | 1.3 | -5.6 | 6.5 | 31.5 | 7.3 | . | . | . | . | .

Assay outcomes (PubChem BioAssay)
